Reference: ChEMBL document CHEMBL3865799, “Synthesis of a series of novel dihydroartemisinin monomers and dimers containing chalcone as a linker and their anticancer activity” (Eur J Med Chem, 2016)

Key:
[1] = Cytotoxicity against human LS180 cells assessed as cell growth inhibition at 50 uM after 48 hrs by MTT assay; format: functional; details: LS180, 48 h, read-out: GI
Summary of the method: (§1)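 Adherent lines at 70–75% confluence, grown at 37 °C in 5% CO2 with 10% FCS. Exposed 48 h to compound in DMSO (vehicle <0.2% v/v). MTT dye added 3 h before termination; formazan dissolved in DMSO, OD 570 nm with 620 nm reference. Growth inhibition expressed as % of untreated; IC50 taken from the dose series.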

[2] = Cell cycle arrest in human HL60 cells assessed as accumulation at G1 phase at 0.2 uM after 24 hrs by propidium iodide-DNA fluorescence based FACS analysis (reference value: 46 %); format: functional; details: HL-60
Summary of the method: (§2)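 HL-60 cells seeded at 0.5 × 10^6 cells/ml, exposed 24 h to compound (DMSO vehicle, <0.2% v/v). Pelleted at 400×g, PBS-washed, fixed in 70% ethanol at 4 °C overnight. RNase A treatment at 37 °C for 1.30 h, then propidium iodide staining for 20 min. Flow cytometry on 10,000 events, FL2-A vs FL2-W; subG0 (apoptotic) and phase populations gated.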

[3] = Cell cycle arrest in human HL60 cells assessed as accumulation at G1 phase at 1 uM after 24 hrs by propidium iodide-DNA fluorescence based FACS analysis (reference value: 46 %); format: functional; details: HL-60; summary of the method: as §2
[4] = Cell cycle arrest in human HL60 cells assessed as accumulation at S phase at 1 uM after 24 hrs by propidium iodide-DNA fluorescence based FACS analysis (reference value: 53 %); format: functional; details: HL-60; summary of the method: as §2
[5] = Cytotoxicity against human MIAPaCa2 cells assessed as cell growth inhibition after 48 hrs by MTT assay; format: functional, cell-based; details: MIA PaCa-2, 48 h; summary of the method: as §1
[6] = Selectivity index, ratio of IC50 for African green monkey Vero cells to IC50 for human LS180 cells; format: functional
Summary of the method: (§3)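 Suspension cells were seeded at 1.5 × 10^4 per well and adherent lines at 70–75% confluence, then exposed to a range of concentrations. MTT was added 3 h before the end, formazan dissolved in DMSO, and OD read at 570 nm (reference 620 nm). Growth inhibition was taken relative to untreated cells. IC50 came from the MTT data; SI = IC50 in Vero cells / IC50 in the tumour line.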

[7] = Cytotoxicity against human HL60 cells assessed as cell growth inhibition at 10 uM after 48 hrs by MTT assay; format: functional; details: HL-60, 48 h, read-out: GI
Summary of the method: (§4)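 HL-60 suspension cells, 1.5 × 10^4 per well, grown at 37 °C in 5% CO2 with 10% FCS. Treated 48 h with compound in DMSO (vehicle <0.2% v/v). MTT added 3 h before the end. Formazan dissolved in DMSO and read at 570 nm (reference 620 nm). % growth inhibition computed against untreated cells; IC50 taken from the concentration series.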

[8] = Cytotoxicity against human LS180 cells assessed as cell growth inhibition after 48 hrs by MTT assay; format: functional, cell-based; details: LS180, 48 h; summary of the method: as §1
[9] = Cytotoxicity against human HepG2 cells assessed as cell growth inhibition after 48 hrs by MTT assay; format: functional, cell-based; details: HepG2, 48 h; summary of the method: as §1
Vero [10] = assay: Selectivity index, ratio of IC50 for African green monkey Vero cells to IC50 for human MIAPaCa2 cells; format: functional; summary of the method: as §3
[11] = Cytotoxicity against human HL60 cells assessed as cell growth inhibition at 0.5 uM after 48 hrs by MTT assay; format: functional; details: HL-60, 48 h, read-out: GI; summary of the method: as §4
[12] = Cell cycle arrest in human HL60 cells assessed as accumulation at G2 phase at 1 uM after 24 hrs by propidium iodide-DNA fluorescence based FACS analysis (reference value: 1 %); format: functional; details: HL-60; summary of the method: as §2
[13] = Cell cycle arrest in human HL60 cells assessed as accumulation at subG0 phase at 0.5 uM after 24 hrs by propidium iodide-DNA fluorescence based FACS analysis (reference value: 5 %); format: functional; details: HL-60; summary of the method: as §2
HepG2 = assay: Selectivity index, ratio of IC50 for African green monkey Vero cells to IC50 for human HepG2 cells; format: functional; summary of the method: as §3
HL-60 [14] = assay: Induction of apoptosis in human HL60 cells assessed as loss of mitochondrial membrane potential at 1 uM after 24 hrs by Rh123 dye-based FACS analysis (reference value: 5%); format: functional
[15] = Cytotoxicity against human PC3 cells assessed as cell growth inhibition at 30 uM after 48 hrs by MTT assay; format: functional; details: PC-3, 48 h, read-out: GI; summary of the method: as §1
HL-60 [16] = assay: Induction of apoptosis in human HL60 cells assessed as loss of mitochondrial membrane potential at 5 uM after 24 hrs by Rh123 dye-based FACS analysis (reference value: 5%); format: functional
[17] = Cell cycle arrest in human HL60 cells assessed as accumulation at G2 phase at 0.5 uM after 24 hrs by propidium iodide-DNA fluorescence based FACS analysis (reference value: 1 %); format: functional; details: HL-60; summary of the method: as §2
[18] = Cell cycle arrest in human HL60 cells assessed as accumulation at G2 phase at 5 uM after 24 hrs by propidium iodide-DNA fluorescence based FACS analysis (reference value: 1 %); format: functional; details: HL-60; summary of the method: as §2
[19] = Cell cycle arrest in human HL60 cells assessed as accumulation at S phase at 5 uM after 24 hrs by propidium iodide-DNA fluorescence based FACS analysis (reference value: 53 %); format: functional; details: HL-60; summary of the method: as §2
[20] = Cytotoxicity against human HepG2 cells assessed as cell growth inhibition at 50 uM after 48 hrs by MTT assay; format: functional; details: HepG2, 48 h, read-out: GI; summary of the method: as §1
[21] = Cell cycle arrest in human HL60 cells assessed as accumulation at subG0 phase at 0.2 uM after 24 hrs by propidium iodide-DNA fluorescence based FACS analysis (reference value: 5 %); format: functional; details: HL-60; summary of the method: as §2
[22] = Cytotoxicity against human HepG2 cells assessed as cell growth inhibition at 30 uM after 48 hrs by MTT assay; format: functional; details: HepG2, 48 h, read-out: GI; summary of the method: as §1
[23] = Cytotoxicity against human HL60 cells assessed as cell growth inhibition after 48 hrs by MTT assay; format: functional, cell-based; details: HL-60, 48 h; summary of the method: as §4
[24] = Cell cycle arrest in human HL60 cells assessed as accumulation at S phase at 0.5 uM after 24 hrs by propidium iodide-DNA fluorescence based FACS analysis (reference value: 53 %); format: functional; details: HL-60; summary of the method: as §2
[25] = Cell cycle arrest in human HL60 cells assessed as accumulation at G1 phase at 0.5 uM after 24 hrs by propidium iodide-DNA fluorescence based FACS analysis (reference value: 46 %); format: functional; details: HL-60; summary of the method: as §2
[26] = Cytotoxicity against human HL60 cells assessed as cell growth inhibition at 1 uM after 48 hrs by MTT assay; format: functional; details: HL-60, 48 h, read-out: GI; summary of the method: as §4
[27] = Cell cycle arrest in human HL60 cells assessed as accumulation at S phase at 0.2 uM after 24 hrs by propidium iodide-DNA fluorescence based FACS analysis (reference value: 53 %); format: functional; details: HL-60; summary of the method: as §2
Vero [28] = assay: Selectivity index, ratio of IC50 for African green monkey Vero cells to IC50 for human HL60 cells; format: functional; summary of the method: as §3
[29] = Cytotoxicity against human PC3 cells assessed as cell growth inhibition at 50 uM after 48 hrs by MTT assay; format: functional; details: PC-3, 48 h, read-out: GI; summary of the method: as §1
[30] = Cytotoxicity against human MIAPaCa2 cells assessed as cell growth inhibition at 30 uM after 48 hrs by MTT assay; format: functional; details: MIA PaCa-2, 48 h, read-out: GI; summary of the method: as §1

| Compound | inhibition of growth at 50 µM [1] [%] | Activity [2] [%] | Activity [3] [%] | Activity [4] [%] | IC50 [5] [µM] | Ratio IC50 [6] | inhibition of growth at 10 µM [7] [%] | IC50 [8] [µM] | IC50 [9] [µM] | Ratio IC50 (Vero [10]) | inhibition of growth at 0.5 µM [11] [%] | Activity [12] [%] | Activity [13] [%] | Ratio IC50 (HepG2) | Activity (HL-60 [14]) [%] | inhibition of growth at 30 µM [15] [%] | Activity (HL-60 [16]) [%] | Activity [17] [%] | Activity [18] [%] | Activity [19] [%] | further results |
| --- | --- | --- | --- | --- | --- | --- | --- | --- | --- | --- | --- | --- | --- | --- | --- | --- | --- | --- | --- | --- | --- |
| C[C@H]1[C@@H](O)O[C@@H]2O[C@@]3(C)CC[C@H]4[C@H](C)CC[C@@H]1[C@@]24OO3 [ARTENIMOL] | 42 | 49 | 62 | 34 | 58 | 19 | 63 | 32 | 29 | 12 | 36 | 4 | 8 | 1.81 | 32 | 41 | 41 | 5 | 5 | 20 | inhibition of growth at 50 µM [20]: 39%; Activity [21]: 6%; inhibition of growth at 30 µM [22]: 36%; IC50 [23]: 2 µM; Activity [24]: 37%; Activity [25]: 58%; inhibition of growth at 1 µM [26]: 48.1%; Activity [27]: 49%; Ratio IC50 (Vero [28]): 63; inhibition of growth at 50 µM [29]: 43%; inhibition of growth at 30 µM [30]: 58% |
| C[C@H]1[C@@H](OCCOc2ccc(/C=C/C(=O)c3ccc(O)cc3)cc2)O[C@@H]2O[C@@]3(C)CC[C@H]4[C@H](C)CC[C@@H]1[C@@]24OO3 | 75.2 | 49 | 14 | 70 | 22 | 96 | 88.4 | 24 | 7 | 88 | 58.2 | 16 | 28 | 450 | 53 | 88.6 | 61 | 9 | 10 | 35 | inhibition of growth at 50 µM [20]: 55.2 to 82.3%; Activity [21]: 4%; inhibition of growth at 30 µM [22]: 68.3 to 86.8%; IC50 [23]: 0.3 µM; Activity [24]: 32%; Activity [25]: 59%; inhibition of growth at 1 µM [26]: 78.8%; Activity [27]: 46%; Ratio IC50 (Vero [28]): 240; inhibition of growth at 50 µM [29]: 88.9%; inhibition of growth at 30 µM [30]: 68.3 to 86.8% |
| C[C@H]1[C@@H](OCCOc2cccc(C(=O)/C=C/c3ccc(O)cc3)c2)O[C@@H]2O[C@@]3(C)CC[C@H]4[C@H](C)CC[C@@H]1[C@@]24OO3 | 35.2 | 49 | 52 | 29 | 39 | >200 | 88.7 | > 50 | 15 | 32 | 52.9 | 19 | 9 | 55 | 50 | 83.5 | 58 | 8 | 16 | 20 | inhibition of growth at 50 µM [20]: 33.2 to 64.5%; Activity [21]: 4%; inhibition of growth at 30 µM [22]: 37.8 to 77.4%; IC50 [23]: 0.4 µM; Activity [24]: 38%; Activity [25]: 54%; inhibition of growth at 1 µM [26]: 57%; Activity [27]: 46%; Ratio IC50 (Vero [28]): 180; inhibition of growth at 50 µM [29]: 87.9%; inhibition of growth at 30 µM [30]: 37.8 to 77.4% |
